# Test results as given in ChEMBL document CHEMBL3124885, “Discovery of 7-tetrahydropyran-2-yl chromans: β-site amyloid precursor protein cleaving enzyme 1 (BACE1) inhibitors that reduce amyloid β-protein (Aβ) in the central nervous system” (J Med Chem, 2014).
# How the values were obtained:
# [1] = Intrinsic clearance in Hartley guinea pig hepatocytes at 2 uM after 60 to 120 mins; type: ADME, cell-based, Cavia porcellus, Hepatocyte; details: read-out: CLH
# [2] = Ratio of unbound drug level in brain to plasma in Sprague-Dawley rat at 60 mg/kg, po measured at 5 hrs; type: ADME, organism-based; design: dose 60 mg/kg, route oral; details: brain and plasma (unbound), read-out: K(p,uu,brain)
# Method in brief: (§1)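 Male Sprague–Dawley rats dosed 60 mg/kg po in 1% CMC/0.5% Tween/5 mM citrate in H₂O; plasma, brain and CSF taken at 1, 3, 5, 8 and 12 h; unbound plasma and brain levels and their ratio determined.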
# [3] = Fraction unbound in Hartley guinea pig brain at 30 mg/kg, po measured at 3 hrs; type: ADME, organism-based, Cavia porcellus; design: dose 30 mg/kg, route oral; details: in vivo
# [4] = Cmax in cynomolgus monkey CSF at 100 mg/kg, po measured at 2 hrs; type: ADME, organism-based, Macaca fascicularis, Cerebrospinal fluid; design: dose 100 mg/kg, route oral
# [5] = Drug uptake in Hartley guinea pig CSF at 60 mg/kg, po measured at 8 hrs; type: ADME, organism-based, Cavia porcellus, Cerebrospinal fluid; design: dose 60 mg/kg, route oral; details: read-out: Drug uptake
# Method in brief: (§2)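 Male Hartley guinea pigs, oral dosing (CMC/Tween/citrate suspension or PEG/EtOH/H₂O solution), six or eight animals per cohort; CSF drug concentration (nM) measured at each time point.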
# [6] = Ratio of unbound drug level in brain to plasma in Sprague-Dawley rat at 60 mg/kg, po measured at 1 hr; type: ADME, organism-based; design: dose 60 mg/kg, route oral; details: brain and plasma (unbound), read-out: K(p,uu,brain); method in brief: as §1
# [7] = Ratio of unbound drug level in brain to plasma in Hartley guinea pig at 60 mg/kg, po measured at 12 hrs; type: ADME, organism-based, Cavia porcellus; design: dose 60 mg/kg, route oral; details: brain and plasma (unbound), read-out: K(p,uu,brain)
# Method in brief: (§3)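 Male Hartley guinea pigs given single oral doses of 30, 60 or 100 mg/kg in 1% CMC/0.5% Tween/5 mM citrate in H₂O, 6–8 animals per cohort. Plasma, brain and CSF sampled at 1–12 h; free brain to free plasma ratio computed.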
# [8] = Unbound plasma concentration in Hartley guinea pig at 60 mg/kg, po measured at 1 hr; type: ADME, organism-based, Cavia porcellus; design: dose 60 mg/kg, route oral; details: in vivo
# Method in brief: (§4)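 Male Hartley guinea pigs were dosed orally at 30, 60 or 100 mg/kg, with six or eight animals per cohort. The vehicle was either a suspension in 1% CMC/0.5% Tween/5 mM citrate in H₂O or a 40/10/50 PEG/EtOH/H₂O solution, depending on compound. Unbound plasma concentration was sampled at 1–12 h post-dose alongside brain, CSF and CSF Aβ₁₋₄₀.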
# Brain [9] = experiment: Fraction unbound in Sprague-Dawley rat brain at 60 mg/kg, po measured at 1 hr; type: ADME, organism-based; design: dose 60 mg/kg, route oral; details: in vivo; method in brief: as §1
# [10] = Drug uptake in cynomolgus monkey CSF at 0.5 mg/kg, iv and 100 mg/kg, po measured at 4 hrs; type: ADME, organism-based, Macaca fascicularis, Cerebrospinal fluid; details: read-out: Drug uptake
# Method in brief: (§5)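 Female cynomolgus monkeys, 3 per dosing route; iv formulation PEG400/EtOH/water (40/10/50) solution; oral suspension in 1% CMC, 0.5% Tween 80, 5 mM citrate buffer; CSF concentration measured.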
# [11] = Ratio of unbound drug level in brain to plasma in Sprague-Dawley rat at 60 mg/kg, po measured at 8 hrs; type: ADME, organism-based; design: dose 60 mg/kg, route oral; details: brain and plasma (unbound), read-out: K(p,uu,brain); method in brief: as §1
# [12] = Ratio of unbound drug level in brain to plasma in Hartley guinea pig at 60 mg/kg, po measured at 3 hrs; type: ADME, organism-based, Cavia porcellus; design: dose 60 mg/kg, route oral; details: brain and plasma (unbound), read-out: K(p,uu,brain); method in brief: as §3
# [13] = Fraction unbound in Hartley guinea pig brain at 60 mg/kg, po measured at 8 hrs; type: ADME, organism-based, Cavia porcellus; design: dose 60 mg/kg, route oral; details: in vivo
# [14] = Drug uptake in Hartley guinea pig CSF at 100 mg/kg, po measured at 3 hrs; type: ADME, organism-based, Cavia porcellus, Cerebrospinal fluid; design: dose 100 mg/kg, route oral; details: read-out: Drug uptake; method in brief: as §2
# [15] = Drug uptake in cynomolgus monkey CSF at 0.5 mg/kg, iv and 100 mg/kg, po measured at 2 hrs; type: ADME, organism-based, Macaca fascicularis, Cerebrospinal fluid; details: read-out: Drug uptake; method in brief: as §5
# [16] = Fraction unbound in Hartley guinea pig brain at 60 mg/kg, po measured at 5 hrs; type: ADME, organism-based, Cavia porcellus; design: dose 60 mg/kg, route oral; details: in vivo
# [17] = Clearance in Hartley guinea pig liver microsomes at 1 uM after 20 mins by LC-MS/MS analysis in presence of NADPH; type: ADME, Cavia porcellus, Microsome; details: read-out: CLH
# [18] = Solubility of the compound at pH 7.2; type: physicochemical; details: buffer
# Plasma = experiment: Unbound plasma concentration in Sprague-Dawley rat at 60 mg/kg, po measured at 3 hrs; type: ADME, organism-based; design: dose 60 mg/kg, route oral; details: in vivo
# Method in brief: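 Male Sprague-Dawley rats were given a single 60 mg/kg oral dose in 1% CMC/0.5% Tween/5 mM citrate in H₂O. Free plasma concentration was determined at 1, 3, 5, 8 and 12 h. Brain, CSF and CSF Aβ₁₋₄₀ were sampled at the same times.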
# [19] = Fraction unbound in Hartley guinea pig brain at 60 mg/kg, po measured at 1 hr; type: ADME, organism-based, Cavia porcellus; design: dose 60 mg/kg, route oral; details: in vivo
# Brain [20] = experiment: Fraction unbound in Sprague-Dawley rat brain at 60 mg/kg, po measured at 5 hrs; type: ADME, organism-based; design: dose 60 mg/kg, route oral; details: in vivo; method in brief: as §1
# Rattus norvegicus = experiment: Hepatic clearance in Sprague-Dawley rat at 3 mg/kg, iv; type: ADME, organism-based, Liver; design: dose 3 mg/kg, route intravenous; details: in vivo
# Method in brief: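 Male Sprague–Dawley rats, 3 per cohort, iv 3 mg/kg in 30% captisol/5 mM citrate in saline; po 60 mg/kg in 1% CMC/0.5% Tween/5 mM citrate in H₂O.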
# [21] = Unbound plasma concentration in Hartley guinea pig at 100 mg/kg, po measured at 3 hrs; type: ADME, organism-based, Cavia porcellus; design: dose 100 mg/kg, route oral; details: in vivo; method in brief: as §4
# [22] = Unbound plasma concentration in Hartley guinea pig at 60 mg/kg, po measured at 12 hrs; type: ADME, organism-based, Cavia porcellus; design: dose 60 mg/kg, route oral; details: in vivo; method in brief: as §4
# [23] = Intrinsic clearance in cynomolgus monkey hepatocytes at 2 uM after 60 to 120 mins; type: ADME, cell-based, Macaca fascicularis, Hepatocyte; details: read-out: CLH
# [24] = Intrinsic clearance in Sprague-Dawley rat hepatocytes at 2 uM after 60 to 120 mins; type: ADME, cell-based, Hepatocyte; details: read-out: CLH
# [25] = Drug uptake in Sprague-Dawley rat CSF at 60 mg/kg, po measured at 12 hrs; type: ADME, organism-based, Cerebrospinal fluid; design: dose 60 mg/kg, route oral; details: read-out: Drug uptake
# Method in brief: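 Male Sprague−Dawley rats dosed orally at 60 mg/kg in 1% CMC/0.5% Tween/5 mM citrate in H₂O; CSF compound concentration (nM) at 1–12 h.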
# Brain [26] = experiment: Fraction unbound in CD-1 mouse brain at 10 mg/kg, po measured at 1 hr; type: ADME, organism-based; design: dose 10 mg/kg, route oral; details: in vivo
# Method in brief: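 Male CD-1 mice, 3 per cohort, dosed 10 mg/kg orally; brains harvested at 1 and 4 h.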
# [27] = Unbound plasma concentration in Hartley guinea pig at 60 mg/kg, po measured at 8 hrs; type: ADME, organism-based, Cavia porcellus; design: dose 60 mg/kg, route oral; details: in vivo; method in brief: as §4
# [28] = Ratio of unbound drug level in brain to plasma in CD-1 mouse measured at 4 hrs; type: ADME; details: CD-1, mouse, read-out: K(p,uu,brain)
# Method in brief: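 Male CD-1 mice given 10 mg/kg po, 3 per cohort; plasma and brain collected at 1 and 4 h. Free brain/plasma ratio from unbound concentrations; coverage ratio = free brain concentration divided by HEK293 Aβ₁₋₄₀ cell IC50.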
# [29] = Fraction unbound in Hartley guinea pig brain at 60 mg/kg, po measured at 12 hrs; type: ADME, organism-based, Cavia porcellus; design: dose 60 mg/kg, route oral; details: in vivo
# [30] = Drug uptake in Hartley guinea pig CSF at 60 mg/kg, po measured at 1 hr; type: ADME, organism-based, Cavia porcellus, Cerebrospinal fluid; design: dose 60 mg/kg, route oral; details: read-out: Drug uptake; method in brief: as §2
# [31] = Unbound plasma concentration in Hartley guinea pig at 60 mg/kg, po measured at 5 hrs; type: ADME, organism-based, Cavia porcellus; design: dose 60 mg/kg, route oral; details: in vivo; method in brief: as §4
# [32] = Ratio of unbound drug level in brain to plasma in Hartley guinea pig at 100 mg/kg, po measured at 3 hrs; type: ADME, organism-based, Cavia porcellus; design: dose 100 mg/kg, route oral; details: brain and plasma (unbound), read-out: K(p,uu,brain); method in brief: as §3
smiles,measurement,setting,value
CN1C(=O)[C@]2(N=C1N)c1cc(-c3cccnc3F)ccc1O[C@H]1CCOC[C@@H]12,CLint scaled at 2 µM,[1],9.7 mL/min/kg
same,Kp uu at 5 h,[2],0.029
same,Drug uptake(free),[3],9.5 nM
same,Cmax,[4],120 nM
same,concentration at 8 h,[5],1.6 nM
same,Kp uu at 1 h,[6],0.022
same,Kp uu at 12 h,[7],> 3.7
same,Cp(f),[8],140 nM
same,Drug uptake(free),Brain [9],68 nM
same,concentration at 4 h,[10],84 nM
same,Kp uu at 8 h,[11],0.049
same,Kp uu at 3 h,[12],1.5
same,Drug uptake(free),[13],5.2 nM
same,concentration at 3 h,[14],56 nM
same,concentration at 2 h,[15],110 nM
same,Drug uptake(free),[16],12 nM
same,CLint scaled at 1 µM,[17],17 mL/min/kg
same,solubility,[18],220 µg/mL
same,Cp(f),Plasma,2200 nM
same,Drug uptake(free),[19],19 nM
same,Drug uptake(free),Brain [20],79 nM
same,CLH,Rattus norvegicus,30 mL/min/kg
same,Cp(f),[21],38 nM
same,Cp(f),[22],< 3 nM
same,CLint scaled at 2 µM,[23],5.8 mL/min/kg
same,CLint scaled at 2 µM,[24],35 mL/min/kg
same,concentration at 12 h,[25],85 nM
same,Drug uptake(free),Brain [26],24 nM
same,Cp(f),[27],< 3 nM
same,Kp uu at 4 h,[28],0.19
same,Drug uptake(free),[29],11 nM
same,concentration at 1 h,[30],69 nM
same,Cp(f),[31],7 nM
same,Kp uu at 3 h,[32],1.3
